The list is not random: actives were taken first. Their share in the collection is about 1.6%.
MT1-MMP act inh: blocks activation of human MT1-MMP; hit rate 0.061% among 360,000; P50281; HT1080 RFP-PRO-GFP cells, GFP/RFP ratio fluorescence, overnight; percent of plate control window, DMSO zero; AID 651647; GFP/RFP ratio change, % at 20 µM;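 active = GFP/RFP ratio change of at least 30% with cell ATP level not reduced by more than half and red fluorescence within 50% of control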
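Assay system: HT1080 RFP-PRO-GFP cells. Benchmarks: DMSO vehicle wells and RFP-L50D-GFP reporter cell wells. Times: overnight cell settling, then overnight compound exposure, 37 °C, 5% CO2. Compound: 20 µM single dose, 1% DMSO. Read-out basis: GFP/RFP fluorescence ratio.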
pCIP destab: compounds decreasing mouse p/CIP protein stability | F442A p/CIP-EGFP cells, EGFP fluorescence, 16 h | decrease of EGFP signal, % at 10 µM | hit rate 0.01% among 290,000;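 active = EGFP signal decrease of at least 30% at 10 µM or well 3 SD below plate mean, unless failing retest; inactive = the rest, including hits failing retest or dose response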
Target sequence (Q05BA5 1-1403): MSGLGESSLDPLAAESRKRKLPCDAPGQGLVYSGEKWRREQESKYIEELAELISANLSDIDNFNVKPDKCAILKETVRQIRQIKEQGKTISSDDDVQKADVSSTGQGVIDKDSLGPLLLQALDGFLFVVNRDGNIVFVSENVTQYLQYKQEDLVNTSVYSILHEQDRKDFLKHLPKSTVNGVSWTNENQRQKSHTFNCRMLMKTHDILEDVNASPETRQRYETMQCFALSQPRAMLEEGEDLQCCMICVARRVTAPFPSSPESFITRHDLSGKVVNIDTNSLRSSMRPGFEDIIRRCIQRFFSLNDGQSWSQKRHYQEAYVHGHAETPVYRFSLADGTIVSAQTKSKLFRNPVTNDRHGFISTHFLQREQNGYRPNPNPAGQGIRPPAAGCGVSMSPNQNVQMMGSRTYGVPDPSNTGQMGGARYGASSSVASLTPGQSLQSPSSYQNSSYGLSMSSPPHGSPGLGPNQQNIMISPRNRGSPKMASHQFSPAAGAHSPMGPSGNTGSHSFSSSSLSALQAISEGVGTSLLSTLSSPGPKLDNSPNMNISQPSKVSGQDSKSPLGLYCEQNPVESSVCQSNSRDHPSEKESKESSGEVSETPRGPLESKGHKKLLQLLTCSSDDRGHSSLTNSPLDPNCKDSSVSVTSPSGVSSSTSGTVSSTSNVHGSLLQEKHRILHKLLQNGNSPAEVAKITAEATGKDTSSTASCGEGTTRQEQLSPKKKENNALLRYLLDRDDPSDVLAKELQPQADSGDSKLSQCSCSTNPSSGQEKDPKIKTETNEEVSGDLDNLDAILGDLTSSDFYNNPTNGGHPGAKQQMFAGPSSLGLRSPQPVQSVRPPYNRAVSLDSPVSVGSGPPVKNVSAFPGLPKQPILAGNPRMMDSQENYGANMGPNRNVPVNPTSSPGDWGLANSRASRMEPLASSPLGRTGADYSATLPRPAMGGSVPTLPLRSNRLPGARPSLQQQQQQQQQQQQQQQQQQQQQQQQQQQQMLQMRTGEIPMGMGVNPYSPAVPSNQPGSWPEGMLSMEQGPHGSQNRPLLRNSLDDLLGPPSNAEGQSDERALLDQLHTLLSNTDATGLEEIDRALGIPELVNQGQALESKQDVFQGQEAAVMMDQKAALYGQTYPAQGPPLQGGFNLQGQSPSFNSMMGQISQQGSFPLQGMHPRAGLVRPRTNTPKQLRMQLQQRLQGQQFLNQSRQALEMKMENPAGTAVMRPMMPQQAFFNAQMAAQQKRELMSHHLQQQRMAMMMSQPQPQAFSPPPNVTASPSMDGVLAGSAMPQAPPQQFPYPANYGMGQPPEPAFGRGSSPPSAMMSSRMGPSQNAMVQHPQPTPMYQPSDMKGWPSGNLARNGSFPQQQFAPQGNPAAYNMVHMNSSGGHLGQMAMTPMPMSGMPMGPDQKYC
bovine MsrA act: bovine methionine sulfoxide reductase A activation; purified bovine MsrA, absorbance read-out; activation, % at 10.6 µM; hit rate 0.3% among 360,000; AID 602163; in the data active = activation above about 7.5%;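 also: 0% = vehicle and 100% = reference activator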
SKN-1 inh: inhibitors of C. elegans SKN-1; C. elegans VP596 Pgst-4::GFP/RFP ratio, acrylamide-induced, 24 h; inhibition, % at 21.8 µM; hit rate 0.49% among 360,000;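 active = interference check ratio from 0.5 to 1.5 plus GFP to RFP signal ratio inhibition reaching or exceeding a fixed threshold, cut at about 30% in these data, passing the limit was not always enough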
MsrA inh: inhibits bovine methionine sulfoxide reductase A; purified bovine MsrA, absorbance read-out; inhibition, % at 15.5 µM; AID 651718; hit rate 0.75% among 360,000; in the data active = inhibition above about 4.5%;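 also: 0% = vehicle wells with enzyme and 100% = reference inhibitor wells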
* hit, by the source's call; · = no result shown.

SMILES	MT1-MMP act inh	pCIP destab	bovine MsrA act	SKN-1 inh	MsrA inh
c1ccc(-n2nnc(-c3nccs3)n2)cc1	-2.3	·	-7.2	36.4*	-0.4
O=C1C2C(C(=O)N1Cc1cccnc1)C1C=CC2C12CC2 (stereo not drawn)	-2.3	-5.9	-1.4	40.5*	-1.7
CC(C)C[C@H](NC(=O)c1ccc(Cl)cc1Cl)C(=O)N1CCC[C@H]1C(=O)NCc1ccccc1	·	·	·	·	1.8
Cc1ccc(NCN2C(=O)c3ccccc3C2=O)c(C)n1	·	·	·	·	0.6
COc1ccc(Cn2cc(CN3[C@@H](c4ccccc4)COc4cc(Br)ccc4S3(=O)=O)nn2)cc1	·	·	·	·	0.3
Cc1[nH]c2ccccc2c1C(=O)/C=C/c1ccccc1	-10.8	0.2	-4.8	53.0*	0.6
CC(=O)Nc1cc2nc3ccccc3oc-2cc1=O	·	·	·	·	0.2
CC(C)c1[nH]nc2c1C(c1ccc(F)cc1)N(Cc1ccccc1)C2=O (stereo not drawn)	·	·	·	·	-0.2
O=C(Nc1ccc(Cl)cc1Cl)C1=Cc2ccccc2OC1	-3.9	-7.1	-0.7	36.5*	0.9
O=C(N/N=C/C(Cl)=C/c1ccc([N+](=O)[O-])cc1)C(=O)Nc1ccc(C(=O)O)cc1	3.7	4.2	-5.2	5.8	1.6
CC(Nc1cc(N2CCNCC2)ccc1[N+](=O)[O-])c1ccccc1 (stereo not drawn)	-3.0	-20.0	0.9	7.0	2.7
COc1ccc(/C=N/N=C/c2ccc(OC)c(O)c2)cc1O	9.1	1.1	-4.7	14.3	7.1*
CCN1CCN(c2ncnc3c2c(-c2ccccc2)cn3-c2ccc(F)cc2)CC1	-7.4	-9.1	-0.9	51.6*	0.1
CCCCOC(=O)/C(=C/C=C/c1ccccc1)NC(=O)c1ccccc1	-3.2	11.7	-14.7	-1.1	2.8
O=C(N/N=C/c1ccsc1)c1ccccn1	4.6	-9.8	-8.5	6.1	2.2
Clc1ccc(N2CCN(c3ccnc(Cl)n3)CC2)cc1	6.3	·	-3.3	56.7*	0.2
Cc1ccc(NC(=O)CSCC(=O)Nc2ccccc2C(=O)N2CCCCC2)cc1	0.8	·	-2.0	45.5*	-0.1
Cc1cc(/C=C(/C#N)c2cccc(Cl)c2)c(C)n1C	4.3	-3.6	-4.0	-8.0	4.6*
CC(C)(C)OC(=O)N1CCC[C@@H]1C(=O)N1CCC[C@H]1C(=O)NCc1ccccc1	·	·	·	·	-0.2
CN(C)c1ccc(C=C2SC(=S)NC2=O)cc1	-69.7	·	-3.0	39.9*	-0.6
O=C(NCc1ccco1)c1sc2cc(F)ccc2c1Cl	-3.8	-22.0	-2.6	37.3*	-0.4
COCCN1Cc2cc(C(=O)OC)c3c(c2C1=O)c1cc(OC)ccc1n3S(C)(=O)=O	·	·	·	·	0.7
CN(Cc1ccccc1)C(=O)c1csc([C@H]2C[C@H](O)[C@@H](CO)O2)n1	1.4	·	-1.1	13.4	-0.8
O=C(CN1C(=O)CCS(=O)(=O)c2ccccc21)NCc1ccccc1	2.8	-8.1	-0.8	36.7*	0.1
CC1(C)CC(=O)c2sc(NS(=O)(=O)c3ccccc3)nc2C1	-0.8	2.6	0.1	6.1	2.6
SMILES	MT1-MMP act inh	pCIP destab	bovine MsrA act	SKN-1 inh	MsrA inh
COc1ccc2ccccc2c1CN1CCN(c2ncc(Cc3ccccc3)cn2)CC1	·	·	·	·	2.3
c1ccc(-c2nc(-c3ccc(-c4ccon4)s3)no2)cc1	2.4	-4.9	4.0	29.8	1.4
COc1ccc(/C=N/NC(=O)c2ccc(NC(=O)c3cccc([N+](=O)[O-])c3)cc2)c(C(=O)O)c1OC	0.5	-7.6	-13.6	1.8	4.6*
COc1ccccc1CCn1cnc(-c2ccccc2F)c1CC(C)C	·	·	·	·	-0.2
CN(N=Cc1ccccc1O)C(=O)c1ccccc1N	·	·	·	·	1.1
CCOc1ccc(C(C)=O)cc1CC(C(N)=O)C(N)=O	3.9	-13.4	0.0	-24.6	-0.1
CC(C)c1nc(-c2ccc([N+](=O)[O-])cc2)cs1	2.4	5.5	-3.8	53.2*	1.2
Cc1nc2ccccc2cc1OCc1ccc(Cl)cc1	0.0	-19.9	-2.0	89.5*	0.9
COC(=O)c1cc2c(c3c4ccccc4n(S(=O)(=O)c4ccc(OC)cc4)c13)C(=O)N(Cc1ccc(N(C)C)cc1)C2	·	·	·	·	1.6
CCC(c1nnnn1Cc1ccc2c(c1)OCO2)N1CCN(c2ccc(F)cc2)CC1 (stereo not drawn)	4.2	-1.5	-1.1	35.8*	-0.9
Cc1ccc(-c2nn(-c3ccccc3)cc2/C=N/NC(=O)c2ccc(Br)o2)cc1	0.0	-0.6	-3.6	9.3	0.8
O=C(O)c1cc(-c2cccc3ccccc23)nc2ccccc12	1.2	-10.5	-2.9	37.2*	1.6
COc1cccc(COc2cc3ccccc3nc2C)c1	1.2	-5.0	-2.0	44.6*	0.1
Cc1c(C)c2c(OCC(=O)NCC(=O)NCC(=O)O)cc3c(c2oc1=O)CCC(C)(C)O3	1.5	8.0	-4.4	3.9	4.5*
COc1ccc(NC(=O)NC(C(F)(F)F)C(F)(F)F)cc1	-0.6	-7.3	-12.7	43.1*	0.5
CN1CCN(C(=O)Nc2ccc3c(c2)N(C)C(=O)c2ccccc2S3)CC1	-0.7	-0.6	-1.8	7.9	0.2
Oc1ccc(/C=N/NC(=S)Nc2cccnc2)cc1O	7.7	1.8	-9.4	7.0	3.7
O=S1(=O)C=C(Oc2ccc3ccccc3c2)c2ccccc21	0.1	-14.6	2.4	37.0*	·
Fc1ccc(-c2csc(Nc3ccccn3)n2)cc1	-0.2	-5.8	-2.1	74.6*	0.2
Fc1ccc(-c2csc(-c3ccncc3)n2)cc1	-4.8	-1.9	-0.6	69.9*	1.6
C/C(=N\Nc1ccc(Cl)c(C(=O)O)c1)c1ccc(Br)s1	1.6	-3.6	-4.3	43.6*	2.4
Cc1cnc(C(=O)Nc2ccccc2-c2ccc(C)o2)cn1	-141.2	-2.2	-1.9	36.5*	0.3
COc1ccc(CN2CCN(Cc3ccco3)CC2)cc1	-4.3	-2.6	1.0	40.5*	-0.2
CCCCCCCCNC(=O)C(CCC(=O)OCc1ccccc1)NC(C)=O (stereo not drawn)	-6.0	-5.8	-0.2	53.2*	-0.4
COc1cccc(C=C2SC(=S)N(Cc3ccco3)C2=O)c1OC	·	·	·	·	0.6
Nc1ccccc1SC(CC(=O)c1ccccc1)c1ccc([N+](=O)[O-])cc1 (stereo not drawn)	-5.3	·	6.5	3.8	1.5
O=S1(=O)CC(NCc2ccccc2)C(Nc2ccccc2)C1 (stereo not drawn)	4.4	2.3	-0.9	4.3	-0.2
Cc1cccc(N2C(=O)C3CCCN3C2=S)c1 (stereo not drawn)	-2.7	6.6	-9.7	-18.0	-1.4
COc1cccc(C(=O)N[C@H](C(=O)N2CCC[C@H]2C(=O)NC2CCCC2)c2ccccc2)c1	·	·	·	·	-0.7
